Assay results taken from ChEMBL document CHEMBL1122096, “Narcotic antagonistic potency of bivalent ligands which contain beta-naltrexamine. Evidence for bridging between proximal recognition sites” (1982).

Assays:
Format in all cases: functional
Cavia porcellus [1] = organism: Cavia porcellus; test: Tested for the narcotic antagonistic activity by measuring the ratio of the IC50 of the ethylketazocine in the presence and in the absence in guinea pig ileum at 2*10e-8M
Procedure, shortened: (§1)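 Isolated-tissue antagonism assays: guinea pig ileum (GPI) against ethylketazocine or morphine, with antagonist at 2×10^-8 M; mouse vas deferens (MVD) against DADLE, with antagonist at 1×10^-7 M. The value is the agonist IC50 with antagonist divided by the agonist IC50 without antagonist, both measured in the same preparation, reported ± SE.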

Cavia porcellus [2] = organism: Cavia porcellus; test: Tested for the narcotic antagonistic activity by measuring the ratio of the IC50 of the morphine in the presence and in the absence in guinea pig ileum at 2*10e-8M; procedure, shortened: as §1
Mus musculus [3] = organism: Mus musculus; test: Partial agonist activity by measuring the % maximum agonist response in mouse vas deferens at 1*10e-6 M concentration of compound
Mus musculus [4] = organism: Mus musculus; test: Tested for the narcotic antagonistic activity by measuring the ratio of the IC50 of the DADLE in the presence and in the absence in mouse vas deferens at 1*10e-7 M; procedure, shortened: as §1
Cavia porcellus [5] = organism: Cavia porcellus; test: Partial agonist activity was determined by measuring the % maximum agonist response in guinea pig ileum at 1*10e-6 M concentration of compound
Cavia porcellus [6] = organism: Cavia porcellus; test: Partial agonist activity was determined by measuring the % maximum agonist response in guinea pig ileum at 1*10e-8 M concentration of compound
Mus musculus [7] = organism: Mus musculus; test: Partial agonist activity by measuring the % maximum agonist response in mouse vas deferens at 1*10e-7 M concentration of compound
Cavia porcellus [8] = organism: Cavia porcellus; test: Partial agonist activity was determined by measuring the % maximum agonist response in guinea pig ileum at 5*10e-7 M concentration of compound
Cavia porcellus [9] = organism: Cavia porcellus; test: Partial agonist activity was determined by measuring the % maximum agonist response in guinea pig ileum at 3*10e-8 M concentration of compound

Compound	IC50 ratio (Cavia porcellus [1])	IC50 ratio (Cavia porcellus [2])	Max agonist response (Mus musculus [3]) [%]	IC50 ratio (Mus musculus [4])	Max agonist response (Cavia porcellus [5]) [%]	Max agonist response (Cavia porcellus [6]) [%]	Max agonist response (Mus musculus [7]) [%]	Max agonist response (Cavia porcellus [8]) [%]	Max agonist response (Cavia porcellus [9]) [%]
COCCOCCOCCN[C@@H]1CC[C@@]2(O)C3Cc4ccc(O)c5c4C2(CCN3CC2CC2)[C@H]1O5 (stereo not given in full)	1.63	3.45	49	2.09	67	–	–	–	–
Oc1ccc2c3c1O[C@H]1[C@H](NCCOCCOCCN[C@H]4CC[C@]5(O)C6Cc7ccc(O)c8c7C5(CCN6CC5CC5)[C@@H]4O8)CC[C@@]4(O)C(C2)N(CC2CC2)CCC314	16.91	3.24	–	7.17	–	10	32	–	–
Oc1ccc2c3c1O[C@H]1[C@H](NCCOCCOCCOCCOCCOCCN[C@H]4CC[C@]5(O)C6Cc7ccc(O)c8c7C5(CCN6CC5CC5)[C@@H]4O8)CC[C@@]4(O)C(C2)N(CC2CC2)CCC314	2.61	5.75	–	30.67	–	–	26	60	–
Cc1ccc(S(=O)(=O)OCCOCCOCCN[C@@H]2CC[C@@]3(O)C4Cc5ccc(O)c6c5C3(CCN4CC3CC3)[C@H]2O6)cc1 (stereo not given in full)	3.96	3.78	–	4.29	–	–	27	–	57
